Source: ChEMBL document CHEMBL1140759, “Synthesis, anti-Toxoplasma gondii and antimicrobial activities of benzaldehyde 4-phenyl-3-thiosemicarbazones and 2-[(phenylmethylene)hydrazono]-4-oxo-3-phenyl-5-thiazolidineacetic acids” (Bioorg Med Chem, 2008)

Key:
[1] = test system: Toxoplasma gondii; assay: Inhibition of Toxoplasma gondii infected in african green monkey Vero cells; format: functional, organism-based
Outline: (§1)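 Infected Vero cultures were exposed to compound at 0.01–30 mM for 24 h, in triplicate per assay. IC50 for infected cells and intracellular parasites was derived by non-linear regression, using trypan blue exclusion.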

[2] = test system: Bacillus subtilis; assay: Antimicrobial activity against Bacillus subtilis at 300 ug/disc; format: functional; conditions: read-out: IZ
Outline: (§2)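 Disc diffusion on agar plates inoculated with a standardized microbial suspension, with paper discs carrying known compound amounts. DMSO-only discs served as negative controls, and chloramphenicol, rifampicin (bacteria) or nistatin (fungi) as references. The read-out is the mean inhibition zone diameter in mm. Each run was done three times and repeated if results differed.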

[3] = test system: Mycolicibacterium phlei; assay: Antimicrobial activity against Mycobacterium phlei at 300 ug/disc; format: functional; conditions: read-out: IZ; outline: as §2
[4] = test system: Escherichia coli; assay: Antimicrobial activity against Escherichia coli at 300 ug/disc; format: functional; conditions: read-out: IZ; outline: as §2
[5] = test system: Toxoplasma gondii; assay: Antiparasitic activity against Toxoplasma gondii infected african green monkey Vero cells at 20 mM assessed as infected cells; format: functional
Outline: (§3)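 Vero cells were infected with RH-strain tachyzoites (5:1 parasite:cell) for 1 h, washed with PBS, and grown 24 h at 37 °C in medium 199 with 5% FCS. Compound was then added for 24 h. Cells were fixed with Bouin's, stained with Giemsa, and at least 400 cells were counted by light microscopy for the percentage infected. Hydroxyurea and sulfadiazine served as references.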

[6] = test system: Toxoplasma gondii; assay: Inhibition of intracellular parasite Toxoplasma gondii; format: functional, organism-based; outline: as §1
[7] = test system: Vero; assay: Inhibition of uninfected african green monkey Vero cells; format: cell-based; conditions: Chlorocebus sabaeus
[8] = test system: Toxoplasma gondii; assay: Antiparasitic activity against Toxoplasma gondii infected african green monkey Vero cells at 0.1 mM assessed as infected cells; format: functional; outline: as §3
[9] = test system: Mycobacterium tuberculosis; assay: Antimicrobial activity against Mycobacterium tuberculosis at 300 ug/disc; format: functional; conditions: read-out: IZ
Outline: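 Agar disc diffusion: paper discs loaded with compound placed on agar plates seeded with a standardised microbial suspension. DMSO-only discs served as negative control. Chloramphenicol and rifampicin (bacteria) or nistatin (fungi) gave reference zones. Read-out was mean zone of inhibition diameter (mm). Each experiment was run three times and repeated if results differed.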

[10] = test system: Mycolicibacterium smegmatis; assay: Antimicrobial activity against Mycobacterium smegmatis at 300 ug/disc; format: functional; conditions: read-out: IZ; outline: as §2
[11] = test system: Enterococcus faecalis; assay: Antimicrobial activity against Streptococcus faecalis at 300 ug/disc; format: functional; conditions: read-out: IZ; outline: as §2
[12] = test system: Micrococcus luteus; assay: Antimicrobial activity against Micrococcus luteus at 300 ug/disc; format: functional; conditions: read-out: IZ; outline: as §2
[13] = test system: Toxoplasma gondii; assay: Antiparasitic activity against Toxoplasma gondii infected african green monkey Vero cells at 5 mM assessed as infected cells; format: functional; outline: as §3
[14] = test system: Klebsiella pneumoniae; assay: Antimicrobial activity against Klebsiella pneumoniae at 300 ug/disc; format: functional; conditions: read-out: IZ; outline: as §2
[15] = test system: Toxoplasma gondii; assay: Antiparasitic activity against Toxoplasma gondii infected african green monkey Vero cells at 2 mM assessed as infected cells; format: functional; outline: as §3
[16] = test system: Toxoplasma gondii; assay: Antiparasitic activity against Toxoplasma gondii infected african green monkey Vero cells at 8 mM assessed as infected cells; format: functional; outline: as §3
[17] = test system: Staphylococcus aureus; assay: Antimicrobial activity against Staphylococcus aureus at 300 ug/disc; format: functional; conditions: read-out: IZ; outline: as §2
[18] = test system: Candida albicans; assay: Antimicrobial activity against Candida albicans at 300 ug/disc; format: functional; conditions: read-out: IZ; outline: as §2
[19] = test system: Candida; assay: Antimicrobial activity against Candida sp. IMUR1224 at 300 ug/disc; format: functional; conditions: read-out: IZ; outline: as §2
[20] = test system: Candida; assay: Antimicrobial activity against Candida sp. IMUR720 at 300 ug/disc; format: functional; conditions: read-out: IZ; outline: as §2
[21] = test system: Saccharomyces cerevisiae; assay: Antimicrobial activity against Saccharomyces cerevisiae at 300 ug/disc; format: functional; conditions: read-out: IZ; outline: as §2
[22] = test system: Candida; assay: Antimicrobial activity against Candida sp. IMUR4249 at 300 ug/disc; format: functional; conditions: read-out: IZ; outline: as §2

SMILES | IC50 [1] [µM] | Activity [5] [%] | IC50 [6] [µM] | IC50 [7] [µM] | Activity [8] [%] | Activity [13] [%] | Activity [15] [%] | Activity [16] [%] | further results
Cc1ccc(/C=N/N=C2\SC(CC(=O)O)C(=O)N2c2ccccc2)cc1 (stereo not drawn) | 100 | 0 | 50 | 1000 | 39.2 | 0 | 1.23 | 0 | zone of inhibition at 300 µg/disc [2]: < 7 mm; zone of inhibition at 300 µg/disc [3]: < 7 mm; zone of inhibition at 300 µg/disc [4]: < 7 mm; zone of inhibition at 300 µg/disc [9]: < 7 mm; zone of inhibition at 300 µg/disc [10]: < 7 mm; zone of inhibition at 300 µg/disc [11]: 12 mm; zone of inhibition at 300 µg/disc [12]: 16 mm; zone of inhibition at 300 µg/disc [14]: < 7 mm; zone of inhibition at 300 µg/disc [17]: < 7 mm
COc1cc(/C=N/NC(=S)Nc2ccccc2)ccc1O | 1000 | 0 | 100 | 6000 | 80.05 | 19.3 | 19.7 | 2.6 | –
Fc1ccc(/C=N/NC(=S)Nc2ccccc2)cc1 | 2000 | 0 | 1000 | 10000 | 46.59 | 28 | 35.2 | 19.83 | –
S=C(N/N=C/c1ccc(Cl)cc1Cl)Nc1ccccc1 | 2000 | 0 | 1000 | 6000 | 49.33 | 31.32 | 33.28 | 12.08 | –
Cc1ccc(/C=N/NC(=S)Nc2ccccc2)cc1 | 4000 | 0 | 3000 | 8000 | 51.08 | 27.84 | 36.78 | 2.96 | –
S=C(N/N=C/c1ccccc1)Nc1ccccc1 | 5000 | 0 | 4000 | 5000 | 82.5 | 31.83 | 77.82 | 13.52 | –
Fc1ccccc1/C=N/NC(=S)Nc1ccccc1 | 1500 | 0 | 1000 | 4000 | 91.5 | 14.32 | 28.13 | 29.29 | –
S=C(N/N=C/c1ccc(Cl)cc1)Nc1ccccc1 | 7000 | 0 | 1500 | 10000 | 70.01 | 38.7 | 34.8 | 21.05 | –
Nc1ccc(S(=O)(=O)Nc2ncccn2)cc1 [SULFADIAZINE] | 3000 | 0 | 3000 | 8000 | 53.84 | 29.55 | 48.71 | 6.84 | –
COc1cc(/C=N/N=C2\SC(CC(=O)O)C(=O)N2c2ccccc2)ccc1O (stereo not drawn) | 3000 | 0 | 1000 | 100 | 46.02 | 3.5 | 41.96 | 0 | zone of inhibition at 300 µg/disc [18]: < 7 mm; zone of inhibition at 300 µg/disc [19]: < 7 mm; zone of inhibition at 300 µg/disc [2]: < 7 mm; zone of inhibition at 300 µg/disc [3]: < 7 mm; zone of inhibition at 300 µg/disc [4]: < 7 mm; zone of inhibition at 300 µg/disc [20]: < 7 mm; zone of inhibition at 300 µg/disc [21]: < 7 mm; zone of inhibition at 300 µg/disc [9]: < 7 mm; zone of inhibition at 300 µg/disc [10]: < 7 mm; zone of inhibition at 300 µg/disc [11]: < 7 mm; zone of inhibition at 300 µg/disc [12]: < 7 mm; zone of inhibition at 300 µg/disc [14]: < 7 mm; zone of inhibition at 300 µg/disc [17]: < 7 mm
COc1ccc(/C=N/NC(=S)Nc2ccccc2)c(OC)c1 | 2000 | 1.49 | 2000 | 5000 | 73 | 9.2 | 41.44 | 3.6 | –
S=C(N/N=C/c1ccc(Cl)c(Cl)c1)Nc1ccccc1 | 5000 | 0 | 2000 | 6000 | 49.18 | 21.96 | 38.02 | 4.54 | –
CC(C)(C)c1cc(/C=N/NC(=S)Nc2ccccc2)cc(C(C)(C)C)c1O | 5000 | 0 | 4000 | 10000 | 63.44 | 30.51 | 64.07 | 6.42 | –
COc1cc(/C=N/NC(=S)Nc2ccccc2)cc(OC)c1OC | 3000 | 0 | 2000 | 10000 | 76.37 | 24.32 | 72.04 | 23.17 | –
COc1ccc(/C=N/N=C2\SC(CC(=O)O)C(=O)N2c2ccccc2)cc1 (stereo not drawn) | 500 | 0 | – | 6000 | 27.32 | 5.9 | 4.51 | 0 | zone of inhibition at 300 µg/disc [18]: 15 mm; zone of inhibition at 300 µg/disc [19]: < 7 mm; zone of inhibition at 300 µg/disc [2]: 11 mm; zone of inhibition at 300 µg/disc [3]: < 7 mm; zone of inhibition at 300 µg/disc [22]: 16 mm; zone of inhibition at 300 µg/disc [4]: < 7 mm; zone of inhibition at 300 µg/disc [20]: < 7 mm; zone of inhibition at 300 µg/disc [21]: < 7 mm; zone of inhibition at 300 µg/disc [9]: < 7 mm; zone of inhibition at 300 µg/disc [10]: < 7 mm; zone of inhibition at 300 µg/disc [11]: < 7 mm; zone of inhibition at 300 µg/disc [12]: 16 mm; zone of inhibition at 300 µg/disc [14]: < 7 mm; zone of inhibition at 300 µg/disc [17]: < 7 mm
S=C(N/N=C/c1cccc(Cl)c1)Nc1ccccc1 | 7000 | 0 | 3000 | 10000 | 44.52 | 52.06 | 60.69 | 24.49 | –
COc1ccc(/C=N/NC(=S)Nc2ccccc2)cc1 | 2000 | 0 | 1000 | 6000 | 50.43 | 19 | 29.39 | 12.36 | –
CN(C)c1ccc(/C=N/NC(=S)Nc2ccccc2)cc1 | 2000 | 0 | 1000 | 6000 | 76.14 | 18.14 | 35.81 | 13.46 | –
Cc1cccc(/C=N/NC(=S)Nc2ccccc2)c1 | 5000 | 0 | 2000 | 5000 | 66.23 | 26.86 | 39.82 | 22.72 | –
COc1cccc(/C=N/NC(=S)Nc2ccccc2)c1 | 2000 | 0 | 1000 | 5000 | 53.6 | 9.7 | 34.82 | 5.9 | –
NC(=O)NO [HYDROXYUREA] | 500 | 0 | 100 | 1000 | 58.23 | 10.4 | 22.78 | 7.37 | –
